{"source": "ChEMBL document CHEMBL4689842", "about": "“EUbOPEN Chemogenomics Library wave 1” (2021)", "type_in_all_cases": "toxicity, cell-based", "key": {"[1]": {"system": "U2OS", "test": "Multiplex assay against U2OS", "conditions": "human", "summary_of_the_method": "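Values for tubulin, mitochondrial-mass and membrane-permeability phenotypes are per cents of cells with healthy nuclei. These cells were identified by CellPathfinder machine-learning gating of live cells that had been stained at seeding with Hoechst33342, BioTracker Green Microtubule Cytoskeleton Dye, MitoTracker Red and Annexin V Alexa Fluor 680 and imaged on a CQ1 microscope at 37°C and 5% CO2 after compound addition. The gating first set Hoechst high-intensity objects apart from normal cells, then split normal cells into healthy, pyknosed or fragmented nuclei, and pyknosed cells into mitotic or apoptotic.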"}, "[2]": {"system": "HEK-293T", "test": "Incucyte cell viability with HEK293T; also: filed as whole numbers so only -1 and 0 and 1 occur", "conditions": "human, 10 µM, compound concentration 10 uM"}, "[3]": {"system": "U2OS", "test": "Incucyte cell viability with U2OS; also: filed as whole numbers so only -1 and 0 and 1 occur", "conditions": "human, 10 µM, compound concentration 10 uM"}, "[4]": {"conditions": "12 h, 1 µM, compound concentration 1 uM, replicate 1"}, "[5]": {"conditions": "12 h, 1 µM, compound concentration 1 uM, replicate 2"}, "[6]": {"conditions": "12 h, 10 µM, compound concentration 10 uM, replicate 1"}, "[7]": {"conditions": "12 h, 10 µM, compound concentration 10 uM, replicate 2"}, "[8]": {"conditions": "24 h, 1 µM, compound concentration 1 uM, replicate 1"}, "[9]": {"conditions": "24 h, 1 µM, compound concentration 1 uM, replicate 2"}, "[10]": {"conditions": "24 h, 10 µM, compound concentration 10 uM, replicate 1"}, "[11]": {"conditions": "24 h, 10 µM, compound concentration 10 uM, replicate 2"}, "[12]": {"conditions": "0 h, replicate number 2, timepoint 0 hours"}, "[13]": {"conditions": "12 h, replicate number 2, timepoint 12 hours"}, "[14]": {"conditions": "18 h, replicate number 1, timepoint 18 hours"}, "[15]": {"conditions": "24 h, replicate number 1, timepoint 24 hours"}}}
{"smiles": "CCOc1cc(N2CCC(O)CC2)ccc1Nc1ncc2c(n1)N(C1CCCC1)CCC(=O)N2C", "values": [{"measurement": "Population Apoptotic (%)", "setting": "[1]; [4]", "value": 46, "unit": "%"}, {"measurement": "Population Fragmented Nuclei (%)", "setting": "[1]; [4]", "value": 5, "unit": "%"}, {"measurement": "Population Healthy Nuclei (%)", "setting": "[1]; [4]", "value": 86, "unit": "%"}, {"measurement": "Population Hoechst High Intensity Objects (%)", "setting": "[1]; [4]", "value": 4, "unit": "%"}, {"measurement": "Population Membrane Permeable-Phenotype (%)", "setting": "[1]; [4]", "value": 16, "unit": "%"}, {"measurement": "Population Mitochondria Different-Phenotype (%)", "setting": "[1]; [4]", "value": 14, "unit": "%"}, {"measurement": "Population Mitotic Cells (%)", "setting": "[1]; [4]", "value": 53, "unit": "%"}, {"measurement": "Population Normal (%)", "setting": "[1]; [4]", "value": 95, "unit": "%"}, {"measurement": "Population Pyknosed Nuclei (%)", "setting": "[1]; [4]", "value": 8, "unit": "%"}, {"measurement": "Population Tubulin-Different-Phenotype (%)", "setting": "[1]; [4]", "value": 18, "unit": "%"}, {"measurement": "Population Apoptotic (%)", "setting": "[1]; [5]", "value": 50, "unit": "%"}, {"measurement": "Population Fragmented Nuclei (%)", "setting": "[1]; [5]", "value": 8, "unit": "%"}, {"measurement": "Population Healthy Nuclei (%)", "setting": "[1]; [5]", "value": 89, "unit": "%"}, {"measurement": "Population Hoechst High Intensity Objects (%)", "setting": "[1]; [5]", "value": 7, "unit": "%"}, {"measurement": "Population Membrane Permeable-Phenotype (%)", "setting": "[1]; [5]", "value": 18, "unit": "%"}, {"measurement": "Population Mitochondria Different-Phenotype (%)", "setting": "[1]; [5]", "value": 16, "unit": "%"}, {"measurement": "Population Mitotic Cells (%)", "setting": "[1]; [5]", "value": 50, "unit": "%"}, {"measurement": "Population Normal (%)", "setting": "[1]; [5]", "value": 92, "unit": "%"}, {"measurement": "Population Pyknosed Nuclei (%)", "setting": "[1]; [5]", "value": 2, "unit": "%"}, {"measurement": "Population Tubulin-Different-Phenotype (%)", "setting": "[1]; [5]", "value": 17, "unit": "%"}, {"measurement": "Population Apoptotic (%)", "setting": "[1]; [6]", "value": 27, "unit": "%"}, {"measurement": "Population Fragmented Nuclei (%)", "setting": "[1]; [6]", "value": 4, "unit": "%"}, {"measurement": "Population Healthy Nuclei (%)", "setting": "[1]; [6]", "value": 89, "unit": "%"}, {"measurement": "Population Hoechst High Intensity Objects (%)", "setting": "[1]; [6]", "value": 1, "unit": "%"}, {"measurement": "Population Membrane Permeable-Phenotype (%)", "setting": "[1]; [6]", "value": 5, "unit": "%"}, {"measurement": "Population Mitochondria Different-Phenotype (%)", "setting": "[1]; [6]", "value": 24, "unit": "%"}, {"measurement": "Population Mitotic Cells (%)", "setting": "[1]; [6]", "value": 72, "unit": "%"}, {"measurement": "Population Normal (%)", "setting": "[1]; [6]", "value": 98, "unit": "%"}, {"measurement": "Population Pyknosed Nuclei (%)", "setting": "[1]; [6]", "value": 5, "unit": "%"}, {"measurement": "Population Tubulin-Different-Phenotype (%)", "setting": "[1]; [6]", "value": 28, "unit": "%"}, {"measurement": "Population Apoptotic (%)", "setting": "[1]; [7]", "value": 33, "unit": "%"}, {"measurement": "Population Fragmented Nuclei (%)", "setting": "[1]; [7]", "value": 7, "unit": "%"}, {"measurement": "Population Healthy Nuclei (%)", "setting": "[1]; [7]", "value": 90, "unit": "%"}, {"measurement": "Population Hoechst High Intensity Objects (%)", "setting": "[1]; [7]", "value": 8, "unit": "%"}, {"measurement": "Population Membrane Permeable-Phenotype (%)", "setting": "[1]; [7]", "value": 7, "unit": "%"}, {"measurement": "Population Mitochondria Different-Phenotype (%)", "setting": "[1]; [7]", "value": 33, "unit": "%"}, {"measurement": "Population Mitotic Cells (%)", "setting": "[1]; [7]", "value": 66, "unit": "%"}, {"measurement": "Population Normal (%)", "setting": "[1]; [7]", "value": 91, "unit": "%"}, {"measurement": "Population Pyknosed Nuclei (%)", "setting": "[1]; [7]", "value": 2, "unit": "%"}, {"measurement": "Population Tubulin-Different-Phenotype (%)", "setting": "[1]; [7]", "value": 27, "unit": "%"}, {"measurement": "Population Fragmented Nuclei (%)", "setting": "[1]; [8]", "value": 7, "unit": "%"}, {"measurement": "Population Healthy Nuclei (%)", "setting": "[1]; [8]", "value": 87, "unit": "%"}, {"measurement": "Population Hoechst High Intensity Objects (%)", "setting": "[1]; [8]", "value": 2, "unit": "%"}, {"measurement": "Population Membrane Permeable-Phenotype (%)", "setting": "[1]; [8]", "value": 8, "unit": "%"}, {"measurement": "Population Mitochondria Different-Phenotype (%)", "setting": "[1]; [8]", "value": 17, "unit": "%"}, {"measurement": "Population Normal (%)", "setting": "[1]; [8]", "value": 97, "unit": "%"}, {"measurement": "Population Tubulin-Different-Phenotype (%)", "setting": "[1]; [8]", "value": 18, "unit": "%"}, {"measurement": "Population Apoptotic (%)", "setting": "[1]; [9]", "value": 60, "unit": "%"}, {"measurement": "Population Fragmented Nuclei (%)", "setting": "[1]; [9]", "value": 10, "unit": "%"}, {"measurement": "Population Healthy Nuclei (%)", "setting": "[1]; [9]", "value": 85, "unit": "%"}, {"measurement": "Population Hoechst High Intensity Objects (%)", "setting": "[1]; [9]", "value": 6, "unit": "%"}, {"measurement": "Population Membrane Permeable-Phenotype (%)", "setting": "[1]; [9]", "value": 11, "unit": "%"}, {"measurement": "Population Mitochondria Different-Phenotype (%)", "setting": "[1]; [9]", "value": 20, "unit": "%"}, {"measurement": "Population Mitotic Cells (%)", "setting": "[1]; [9]", "value": 40, "unit": "%"}, {"measurement": "Population Normal (%)", "setting": "[1]; [9]", "value": 93, "unit": "%"}, {"measurement": "Population Pyknosed Nuclei (%)", "setting": "[1]; [9]", "value": 4, "unit": "%"}, {"measurement": "Population Tubulin-Different-Phenotype (%)", "setting": "[1]; [9]", "value": 20, "unit": "%"}, {"measurement": "Population Apoptotic (%)", "setting": "[1]; [10]", "value": 44, "unit": "%"}, {"measurement": "Population Fragmented Nuclei (%)", "setting": "[1]; [10]", "value": 3, "unit": "%"}, {"measurement": "Population Healthy Nuclei (%)", "setting": "[1]; [10]", "value": 93, "unit": "%"}, {"measurement": "Population Hoechst High Intensity Objects (%)", "setting": "[1]; [10]", "value": 1, "unit": "%"}, {"measurement": "Population Membrane Permeable-Phenotype (%)", "setting": "[1]; [10]", "value": 5, "unit": "%"}, {"measurement": "Population Mitochondria Different-Phenotype (%)", "setting": "[1]; [10]", "value": 22, "unit": "%"}, {"measurement": "Population Mitotic Cells (%)", "setting": "[1]; [10]", "value": 55, "unit": "%"}, {"measurement": "Population Normal (%)", "setting": "[1]; [10]", "value": 98, "unit": "%"}, {"measurement": "Population Pyknosed Nuclei (%)", "setting": "[1]; [10]", "value": 3, "unit": "%"}, {"measurement": "Population Tubulin-Different-Phenotype (%)", "setting": "[1]; [10]", "value": 24, "unit": "%"}, {"measurement": "Population Apoptotic (%)", "setting": "[1]; [11]", "value": 20, "unit": "%"}, {"measurement": "Population Fragmented Nuclei (%)", "setting": "[1]; [11]", "value": 9, "unit": "%"}, {"measurement": "Population Healthy Nuclei (%)", "setting": "[1]; [11]", "value": 87, "unit": "%"}, {"measurement": "Population Hoechst High Intensity Objects (%)", "setting": "[1]; [11]", "value": 7, "unit": "%"}, {"measurement": "Population Membrane Permeable-Phenotype (%)", "setting": "[1]; [11]", "value": 2, "unit": "%"}, {"measurement": "Population Mitochondria Different-Phenotype (%)", "setting": "[1]; [11]", "value": 24, "unit": "%"}, {"measurement": "Population Mitotic Cells (%)", "setting": "[1]; [11]", "value": 80, "unit": "%"}, {"measurement": "Population Normal (%)", "setting": "[1]; [11]", "value": 92, "unit": "%"}, {"measurement": "Population Pyknosed Nuclei (%)", "setting": "[1]; [11]", "value": 2, "unit": "%"}, {"measurement": "Population Tubulin-Different-Phenotype (%)", "setting": "[1]; [11]", "value": 38, "unit": "%"}, {"measurement": "Growth Rate", "setting": "[2]; 0 h, replicate number 1, timepoint 0 hours", "value": 0}, {"measurement": "Growth Rate", "setting": "[2]; [12]", "value": 1}, {"measurement": "Growth Rate", "setting": "[2]; [13]", "value": 1}, {"measurement": "Growth Rate", "setting": "[2]; [14]", "value": 1}, {"measurement": "Growth Rate", "setting": "[2]; [15]", "value": 0}, {"measurement": "Growth Rate", "setting": "[3]; [12]", "value": 0}, {"measurement": "Growth Rate", "setting": "[3]; 6 h, replicate number 1, timepoint 6 hours", "value": 0}, {"measurement": "Growth Rate", "setting": "[3]; 12 h, replicate number 1, timepoint 12 hours", "value": 1}, {"measurement": "Growth Rate", "setting": "[3]; [13]", "value": 0}, {"measurement": "Growth Rate", "setting": "[3]; [14]", "value": 0}, {"measurement": "Growth Rate", "setting": "[3]; [15]", "value": 0}]}
